Shown are actives, neighbours in structure and some others; about 2.7% of the full set was active somewhere.
Hep lipid drop – hepatic lipid droplet formation modulation. actives 0.4% (n = 240,000). AID 1656. AML12 mouse hepatocytes, oleate lipid droplets, BODIPY imaging. inhibition, % at 6.5 µM;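 active means lipid droplet intensity inhibited by at least 50%, with more than 500 cells counted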
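Test system: AML12 hepatocytes (mouse); reagent: oleate loading, 100 µM; dosing: one dose, 6.5 µM compound; incubation: overnight exposure; signal: fluorescence imaging, 20x objective, two fields per well; read-out basis: % inhibition of corrected integrated BODIPY droplet signal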
NTR1 ag – activates human neurotensin receptor 1; activation, % at 20 µM; actives 0.17% (n = 330,000); NTR1-U2OS beta-arrestin-GFP spot imaging, agonist mode;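 active means activation at or above 40% of the spot to cytoplasm intensity ratio, with at least 20 cells analyzed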;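 further: 0% = DMSO without peptide and 100% = 100 nM NTR1 peptide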
MC4R antagonist – human MC4R antagonism in cAMP assay; P32245; MC4R-expressing cells, MTII-stimulated cAMP, LANCE TR-FRET; inhibition, % at 6.5 µM; actives 0.48% (n = 360,000); AID 540295;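 active means inhibition above its plate's cutoff, the mean of tested wells on that plate plus 3 SD, cut at about 29% in these data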;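 further: 0% = Melanotan II alone and 100% = Melanotan II plus saturating MCL0020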
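Assay system: U2OS-MC4R stable cell line; Also added: Melanotan II; Technique: Eu-cAMP/anti-cAMP TR-FRET, emission 671 nm; Times: 30-min compound, 1-h challenge, 1-h detection, room temperature.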
PREPL inhibitor – inhibits the human prolyl oligopeptidase-like enzyme. Q4J6C6. recombinant PREPL, fluorescence polarization activity-based probe. inhibition, % at 5.96 µM. AID 2751. actives 0.68% (n = 320,000);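 further: 0% = enzyme with DMSO and 100% = wells lacking enzyme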
Target sequence (Q4J6C6 whole entry, looked up): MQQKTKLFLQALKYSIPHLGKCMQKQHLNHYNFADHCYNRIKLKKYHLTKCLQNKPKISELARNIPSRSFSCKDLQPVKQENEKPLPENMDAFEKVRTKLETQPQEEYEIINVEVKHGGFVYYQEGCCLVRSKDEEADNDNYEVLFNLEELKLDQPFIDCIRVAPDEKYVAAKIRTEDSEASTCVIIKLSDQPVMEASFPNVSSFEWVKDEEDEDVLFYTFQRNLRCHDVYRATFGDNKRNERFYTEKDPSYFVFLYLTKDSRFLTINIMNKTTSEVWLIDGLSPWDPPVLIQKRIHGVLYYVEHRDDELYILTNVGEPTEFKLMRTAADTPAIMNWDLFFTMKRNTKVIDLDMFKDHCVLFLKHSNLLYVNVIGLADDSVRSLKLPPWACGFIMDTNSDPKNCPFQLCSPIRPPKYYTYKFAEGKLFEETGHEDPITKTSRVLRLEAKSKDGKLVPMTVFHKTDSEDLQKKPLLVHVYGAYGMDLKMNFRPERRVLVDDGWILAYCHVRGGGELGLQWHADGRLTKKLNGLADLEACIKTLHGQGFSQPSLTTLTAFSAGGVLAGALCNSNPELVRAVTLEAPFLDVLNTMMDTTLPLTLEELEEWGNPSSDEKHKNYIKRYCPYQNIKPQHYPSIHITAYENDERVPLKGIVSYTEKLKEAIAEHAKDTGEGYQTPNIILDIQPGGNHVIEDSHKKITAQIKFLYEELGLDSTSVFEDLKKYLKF
m5-HT2A agonist – activates the mouse 5-HT2A serotonin receptor | P35363 | actives 0.66% (n = 360,000) | CHO-K1 mHTR2A beta-arrestin complementation, luminescence; percent of 30 µM serotonin response | activation, % at 7.6 µM;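 active means activation above a run cutoff, the mean activation of all tested compounds plus 3 SD, cut at about 14% in these data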;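 further: 0% = plate median of compound wells and 100% = 30 µM serotonin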
MC4R ag barr – activates human MC4R beta-arrestin recruitment; P32245; U2OS MC4R beta-arrestin complementation, luminescence; percent of melanotan II response, DMSO zero; activation, % at 8.9 µM; actives 0.98% (n = 360,000);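 active means activation above a per-plate cutoff, the mean activation of sample wells on that plate plus 3 SD, cut at about 8% in these data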
PREPL inh cf – human PREPL inhibition, confirmation; shares compounds with PREPL inhibitor; recombinant PREPL, fluorescence polarization activity probe; inhibition, % at 5.96 µM; actives 67% (n = 2,000); AID 2803;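 further: 0% = protein with DMSO and 100% = wells lacking protein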
The depositor's hits bear a star; x = no result given; ! = not active in a repeat. Unless noted, no stated cut-off is given here; in the data, active means inhibition above about 43%; inactive means the rest.

SMILES	Hep lipid drop	NTR1 ag	MC4R antagonist	PREPL inhibitor	m5-HT2A agonist	MC4R ag barr	PREPL inh cf
CCC[C@@H](CN1CCC[C@H]1CN1C(N)=NC[C@H]1CC(C)C)N1C[C@@H](Cc2ccccc2)N(CCCC2CCCC2)C1=N	x	-2	27	49*	-4	4	41
Oc1cc(Nc2ccncc2)cc2cccnc12	x	1	-3	47*	-17	-2	51*
O=C(CN1CC[n+]2c(-c3cccs3)csc21)c1ccc(-c2ccccc2)cc1	-6	5	2	46*	-6	1	42
COc1ccc(O)c(/C=N/NC(=O)CN2CCS(=O)(=O)CC2)c1	6	0	-11	-8	6	-3	x
CCOc1ccc(Nc2c3ccccc3nc3ccccc23)cc1	-82	14	-28	56*	-3	1	60*
CCSc1nnc(-c2c[nH]c3ccccc23)o1	1	2	3	-3	2	-1	x
O=C(CCCc1c[nH]c2ccccc12)NCc1ccccc1F	25	-1	4	-12	-2	-2	x
CN1Cc2sc(NC(=S)NC(=O)c3ccccc3)c(C#N)c2CC1(C)C	7	-2	x	58*	x	x	19
C#CCN(C[C@H]1[C@H](OC(=O)NCc2ccccc2)[C@H](OC(=O)NCc2ccccc2)C[C@H]2C(=O)N(c3ccccc3)C(=O)[C@@H]12)S(=O)(=O)c1ccc(C)cc1	x	x	20	x	-1	0	x
COc1ccc(S(=O)(=O)NC(=O)C2(C)CCN2C(=O)C2(c3ccc(Cl)cc3)CCC2)cc1 (configuration not stated)	x	x	6	x	0	2	x
Cc1ccc(-c2ccccc2NC(=O)CS(=O)CC(=O)Nc2ccc(C)c(Cl)c2)o1 (configuration not stated)	2	14	2	60*	-6	1	5
COc1cc(/C=C/c2ccc3cccc([N+](=O)[O-])c3n2)ccc1OCC(=O)O	-7	1	-8	6	1	-1	x
COc1ccccc1S(=O)(=O)N1CCN(S(=O)(=O)c2ccccc2C#N)CC1	3	-1	13	-7	6	1	x
Cc1cc(-c2csc(N)n2)c(C)n1C	13	0	13	52*	6	0	14
CC(C)[C@@H](C(=O)N1CCCC1)N1C(=O)N2CCc3c([nH]c4ccccc34)[C@@]2(C)C1=O	x	2	10	15	0	-3	x
O=C(Cn1cccc1C(=O)c1ccccc1)NCc1ccccc1Cl	-23	-1	7	-6	5	0	x
CSc1ncnc2c1ncn2CCCNc1ccc(C)c(C)c1	x	x	-6	x	-3	0	x
Cc1ccc(-c2[nH]c3ccccc3c2SCCN)cc1	-6	5	-9	57*	-5	-3	41
COc1ccc(N2CCN(CCC(O)c3ccc4ccccc4c3)CC2)cc1 (configuration not stated)	-17	0	1	71*	-3	3	68*
COc1cc(NC(=O)C2CC(c3ccc(Cl)cc3)=NO2)cc(OC)c1OC (configuration not stated)	-14	1	6	44*	-1	1	38
N#C/C(=C(/O)CSc1nnc(Cc2cccs2)n1C1CCCCC1)c1nc2ccccc2[nH]1	x	2	6	43*	8	-2	35
CCOc1ccc(Nc2nc(NCC3CCCO3)c3ccccc3n2)cc1 (configuration not stated)	-27	21	8	59*	-6	3	56*
NC(=O)c1cc[n+](Cc2ccccc2Cl)cc1	-12	0	10	2	-1	0	x
C#CCOCCOCCOCCNc1nc(N2CCN(C(=O)[C@H]([C@@H](C)CC)n3cc([C@@H](N)Cc4ccc(O)cc4)nn3)CC2)nc(N2CCN(C(=O)[C@H](Cc3cc4ccccc4[nH]3)n3cc([C@@H](N)CC(C)C)nn3)CC2)n1	x	0	12	58*	-8	3	59*
COC(=O)C1OC1c1cc([N+](=O)[O-])ccc1OC (configuration not stated)	x	x	0	x	7	2	x
SMILES	Hep lipid drop	NTR1 ag	MC4R antagonist	PREPL inhibitor	m5-HT2A agonist	MC4R ag barr	PREPL inh cf
FC(F)(F)c1cccc(N2CCN(C(=S)NC3CCCCC3)CC2)c1	8	3	1	-7	2	0	x
CN(CC(=O)Nc1ccccc1Cl)C(=O)c1cccc(S(=O)(=O)N2CCN(Cc3ccccc3)CC2)c1	x	0	8	67*	12	3	70*
O=C(O)c1ccc(Nc2nc(-c3cccnc3)nc3ccccc23)cc1	0	2	x	-3	x	x	x
CN(C)S(=O)(=O)c1ccc(F)c(C(=O)Nc2ccccc2C(=O)NC2CC2)c1	x	0	3	-4	-4	2	x
Cc1nn2c(N3CCOCC3)cc(C(C)C)nc2c1-c1ccccc1	22	9	15	26	-2	6	x
CC12CCC(=O)N1C(C(=O)NCc1ccccc1F)CS2 (configuration not stated)	x	0	-1	-11	0	-5	x
Cc1ccc(Nc2nc(-c3sc(C)nc3C)cs2)cc1	-73	2	-6	46*	-2	0	32
CN1Cc2c(N3CCOCC3)nc3sc(C#N)c(N)c3c2CC1(C)C	-12	1	-3	12	14	-1	x
CCC(CO)Oc1cc(NCc2cccc(Cl)c2)c2ncn(C(C)C)c2c1 (configuration not stated)	x	2	-6	57*	-2	3	38
Cc1ccc(NC(=S)NCCSc2ccc(Cl)cc2)cc1	1	7	5	-10	-9	0	x
O=C(CN(Cc1ccccc1)S(=O)(=O)c1ccccc1)N/N=C/c1ccc2c(c1)OCO2	x	4	10	-25	-4	4	x
Nc1nc2c(c(=O)[nH]1)C(c1ccccc1)C1=C(N2)c2ccccc2C1=O (configuration not stated)	-7	0	1	20	-6	-4	x
Cc1cc(S(=O)(=O)N2CCOCC2)ccc1OCC(=O)Nc1ccc(F)cc1	7	-2	-4	2	5	-1	x
COc1cc(/C=C2\SC(N3CCC(C)CC3)=NC2=O)ccc1O	2	1	1	44*	-14	-2	12
COc1ccc(CCNc2nc(-c3sc(N)nc3C)cs2)cc1OC	-1	-1	0	43*	-2	-2	22
O=C(CN1CCN(c2ccccn2)CC1)Nc1cc(C(F)(F)F)ccc1Cl	x	1	3	47*	-2	3	30
O=C(c1ccc(S(=O)(=O)Nc2ccc(F)cc2)cc1)N1CCN(C(=O)c2ccco2)CC1	-6	2	7	0	1	-1	x
COC(=O)c1ccc(N2CCN(c3ccccc3)CC2)c(NC(=O)C2CC2)c1	x	4	4	50*	0	-2	39
Cc1ccccc1OCC(O)Cn1c(=N)n(CCN2CCOCC2)c2ccccc21 (configuration not stated)	-13	-2	5	56*	-5	0	45*!

Source: PubChem BioAssay
